MrgX1 antag = antagonists of human MrgX1 receptor | Q96LB2 | B-score at 10 µM | MRGX1-HEK293 calcium flux, Fluo-4, BAM8-22 antagonism; hits give low values | 310,000 tested, 1.3% active;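 active = calcium-response B-score plate-corrected more than 3 library SD below zero, starting fluorescence within 5 deviations, no agonist response on first addition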;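 also: peak minus trough fluorescence over baseline after final BAM8-22 challenge near maximal dose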
Target sequence (Q96LB2 whole entry, looked up): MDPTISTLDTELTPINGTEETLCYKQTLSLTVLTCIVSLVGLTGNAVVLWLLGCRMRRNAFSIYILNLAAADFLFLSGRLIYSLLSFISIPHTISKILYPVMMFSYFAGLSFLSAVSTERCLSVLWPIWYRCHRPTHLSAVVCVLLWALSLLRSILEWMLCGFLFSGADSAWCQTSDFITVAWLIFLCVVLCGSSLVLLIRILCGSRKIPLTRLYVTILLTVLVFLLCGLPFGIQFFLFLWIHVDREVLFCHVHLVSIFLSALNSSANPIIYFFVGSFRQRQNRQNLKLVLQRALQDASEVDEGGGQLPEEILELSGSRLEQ
MrgX1 ag = agonists of human MrgX1 receptor. B-score at 10 µM. MrgX1-HEK293 cells, Fluo-4 calcium fluorescence, agonist mode; hits give high values. Q96LB2. 310,000 tested, 0.44% active;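 active = calcium response B-score plate-corrected fluorescence ratio at least 3 library SD, with starting fluorescence B-score inside 5 SD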
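Material: MrgX1-expressing HEK293 cells / Dosing: compound as first of three additions / Incubation: overnight seeding, then 1 h dark dye loading / Signal: Fluo-4 NW calcium fluorescence / Evaluation: B-scored fluorescence response ratio / Benchmarks: positive and negative control wells on each plate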
MrgX1 allo act = human MrgX1 positive allosteric modulation, primary screen. MrgX1-HEK293, Fluo-4 calcium flux, FDSS; hits give high values. 310,000 tested, 0.63% active. B-score at 10 µM. Q96LB2;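 active = plate-corrected calcium response at least 3 library SD above typical, normal starting fluorescence, not activating the receptor alone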;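 also: compound read alongside a low EC10 to EC30 dose of BAM8-22 agonist; peak minus trough fluorescence over baseline measured at the second addition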
RGS4 act = potentiators or activators of RGS4. HEK293 M3R/inducible RGS4, carbachol calcium flux Fluo4; hits give low values. B-score at 10 µM. 310,000 tested, 0.92% active. AID 463111;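 active = B-score of the integrated calcium signal more than 4 SD below the library mean, with starting fluorescence not abnormally high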;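 also: negative B-score means reduced calcium response which marks RGS4 activation or potentiation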
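System – HEK293 FlpIn-TREx cells, stable M3R, doxycycline-inducible RGS4 · Reagent – ECmax carbachol challenge · Times – compound preincubation 20 min at room temperature before agonist · Technique – Fluo4 fluorescence kinetic imaging of calcium · Measure – B score of integrated Fluo4 ratio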
RGS4 inh = human RGS4 inhibition; P49798; HEK293 M3R/RGS4 inducible, Fluo-4 calcium flux; hits give high values; triggered by carbachol at its EC20; B-score at 10 µM; 310,000 tested, 0.45% active; AID 463165;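 active = B-score, a plate-corrected calcium signal, over three deviations above library mean, with baseline fluorescence within five deviations of library mean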;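 also: RGS4 expression induced by doxycycline in cells with stable M3 receptor; B-score is computed from the integrated fluorescence ratio over baseline after carbachol; higher B-score means a larger calcium signal and so more RGS4 inhibition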
Target sequence (P49798 whole entry, looked up): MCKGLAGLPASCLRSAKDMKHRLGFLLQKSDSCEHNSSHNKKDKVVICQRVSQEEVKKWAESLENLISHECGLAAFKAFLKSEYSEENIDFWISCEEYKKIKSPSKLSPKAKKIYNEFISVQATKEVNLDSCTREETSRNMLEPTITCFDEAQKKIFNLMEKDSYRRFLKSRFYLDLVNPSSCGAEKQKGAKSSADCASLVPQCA
MrgX1 allo conf = human MrgX1 positive allosteric modulation, re-confirmation. MrgX1-HEK293, Fluo-4 calcium fluorescence, FDSS. activation (ratio percentage), % at 10 µM. 1,200 tested, 13% active. shares compounds with MrgX1 allo act;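 active = ratio at least 3 SD above the weak peptide control, stable starting fluorescence, no direct agonism earlier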;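 also: compound followed by low BAM8-22 agonist challenge near EC20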
HEK293 Ca flux = activity in parental HEK293 cells lacking MrgX1. 4,000 tested, 2% active. AID 624111. Fluo-4 calcium fluorescence, FDSS. shares compounds with MrgX1 antag. fluorescence ratio F(max-min)/F0 at 10 µM;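 active = duplicate-averaged calcium fluorescence ratio at least three times the standard deviation of buffer wells, a nonspecific response in parental cells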
HEK293 Ca counter = counter-screen for MrgX1 allosteric activators: effect in parental HEK293 cells; shares compounds with MrgX1 antag; parental HEK293 calcium flux, Fluo-4 fluorescence ratio; hits give high values; fluorescence ratio F(max-min)/F0 at 10 µM; 4,000 tested, 0.4% active;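 active = calcium fluorescence ratio, averaged over duplicates, at least 3 SD of the buffer-well ratio, meaning a nonspecific response in receptor-free cells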;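 also: untransfected parental HEK293 lacking MrgX1 used as counterscreen for MrgX1 allosteric activators; fluorescence change taken during the second addition on a kinetic imager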
HEK293 Ca cntr2 = MrgX1 activator counter-screen hit in parental HEK293 cells; shares compounds with MrgX1 antag; Fluo-4 calcium fluorescence (FDSS); hits give high values; fluorescence ratio F(max-min)/F0 at 10 µM; 4,000 tested, 8.7% active;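 active = calcium fluorescence ratio at least three times the spread of buffer wells, meaning a non-specific response in parental cells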
A number is an active result; - = inactive; . = no result shown. The list is not random: actives were taken first. Their share in the collection is about 3.5%.

SMILES	MrgX1 antag	MrgX1 ag	MrgX1 allo act	RGS4 act	RGS4 inh	MrgX1 allo conf	HEK293 Ca flux	HEK293 Ca counter	HEK293 Ca cntr2
CCc1nonc1NC(=O)COc1ccc(Cl)c(C)c1	-	-	12.5	-	-	-	-	-	-
c1ccc2c(CCNc3ncnc4nc[nH]c34)c[nH]c2c1	-	-	7.01	-	-	9.4%	-	-	-
N#C/C(=C(/O)CSc1nnc(Cc2cccs2)n1C1CCCCC1)c1nc2ccccc2[nH]1	-	-	-	-	-	.	.	.	.
O=C(NCCc1ccccc1)C(=O)c1c(-c2ccccc2)[nH]c2ccccc12	-	-	11.4	-	-	-	-	-	-
Cc1cc(Cl)ccc1NC(=S)NCC(O)c1ccccc1 (centres undefined)	-	-	22	-	-	-	-	-	-
CCN(CC)S(=O)(=O)c1ccc(Cl)nc1	-	-	9.27	-	-	-	-	-	-
NC(=O)c1cc(C(=O)Cc2ccc(Cl)cc2)c[nH]1	-	-	-	-	-	.	.	.	.
Cc1ccc(CN2CCN(C(=O)CC(C)C)CC2)cc1	-	-	-	-	-	.	.	.	.
CC(=O)Nc1ccc(C23CC4CC(CC(C4)C2)C3)cc1	-	-	-	-	-	.	.	.	.
CCOc1ccc(-c2[nH]ncc2Oc2ccccc2OCC)c(O)c1	-	-	6.7	-	-	-	-	-	-
C=CCn1c(C)cc(C(=O)CSc2nnc(Cc3ccccc3)o2)c1C	-	-	-	-	-	.	.	.	.
O=C(COCc1cc(-c2ccc3c(c2)OCO3)on1)Nc1cccnc1Cl	-	-	-	-	-	.	.	.	.
Cc1ccsc1/C=C(\C#N)C(=O)NCCCN1CCOCC1	-	-	24	-	-	-	-	-	-
O=C(Nc1ccccc1N1CCOCC1)c1ccc2ccccc2c1	-	-	7.21	-	-	-	-	-	-
S=c1nc[nH]c2c1sc1nc(N3CCOCC3)c3c(c12)CCCC3	-	-	7.4	-	-	-	-	-	-
O=C(Nc1ccccc1Cl)C1C2CCC3C(CCC21)C3(Cl)Cl (centres undefined)	-	-	-	-	-	.	.	.	.
CC12CCC(=O)N1C(C(=O)Nc1nc3ccc(Cl)cc3s1)CS2 (centres undefined)	-	-	16	-	-	-	-	-	-
COc1ccc(Nc2nc(C)c3ccccc3n2)cc1	-	-	15	-	-	-	-	-	-
Cc1cc(C)nc(Nc2ncc(O)n2-c2ccc(Br)cc2)n1	-	-	-	-	-	.	.	.	.
O=C(Nc1cccc(Cl)c1Cl)c1ccccc1OCC(=O)N1CCOCC1	-	-	-	-	-	.	.	.	.
O=C(COC(=O)c1ccc(NS(=O)(=O)c2ccc(Br)s2)cc1)NC1CCCC1	-	-	19	-	-	-	-	-	-
CCc1cc2ccc(OC)cc2nc1SCC(=O)N1CCN(C(=O)c2ccco2)CC1	-	-	6.6	-	-	-	-	-	-
Cc1ccccc1CS(=O)(=O)CCC(=O)NCCCN1CCN(c2ccccc2F)CC1	-	-	-	-	-	.	.	.	.
OC(CCN1CCCCC1)(c1ccccc1)C1C[C@@H]2C=C[C@H]1C2 (some centres undefined)	-	-	6.54	.	.	-	-	-	-
CCOC(=O)Oc1ccc2oc(C)c(C(=O)OCCOC)c2c1	-	-	-	-	-	.	.	.	.
SMILES	MrgX1 antag	MrgX1 ag	MrgX1 allo act	RGS4 act	RGS4 inh	MrgX1 allo conf	HEK293 Ca flux	HEK293 Ca counter	HEK293 Ca cntr2
CSc1nnc(-c2ccccc2N=Cc2c(C)[nH]n(-c3ccc4ccccc4c3)c2=O)c(=O)[nH]1	-	-	12	-	-	-	-	-	-
CC(=O)N1CCN(S(=O)(=O)c2cccc(C(=O)Nc3ccccc3N3CCCC3)c2)CC1	-	-	-	-	-	.	.	.	.
Cn1c(-c2ccccc2)c(/C=N/NC(=O)c2ccc(O)cc2)c2ccccc21	-	-	-	-	-	.	.	.	.
O=C(Nc1cccc(Cl)c1)Nc1cc(S(=O)(=O)N2CCOCC2)ccc1N1CCCC1	-	-	-	-	-	.	.	.	.
CC(Cc1ccccc1)Nc1ncnc2c1ncn2C1OC(CO)C(O)C1O (centres undefined)	-	-	7.6	-	-	-	-	-	-
COc1ccc(-c2csc3nc(-c4cccnc4)nc(Cl)c23)cc1OC	-	-	6.7	-	-	3.9%	-	-	-
COc1ccc(CCNC(=O)CCc2ccccc2)cc1OC	-	-	7.5	-	-	-	-	-	-
Cc1ccc2nc(Cl)c(-c3ccccc3)cc2c1	-	-	8.27	-	-	-	-	-	-
Cc1nc(C(=O)NC(C)C)nn1-c1cc(Cl)cc(Cl)c1	-	-	-	-	-	.	.	.	.
CNc1ccc(Br)cc(C(=O)/C=C/c2cc(OC)ccc2OC)c1=O	-	-	-	-	-	.	.	.	.
Cc1ccccc1Oc1ncnc2sccc12	-	-	8.4	-	-	11%	-	-	-
O=C(CN(C(=O)CNC(=O)c1cccs1)c1ccccc1)NC1CCCCC1	-	-	37	-	-	-	-	-	-
Cc1nc(SCC(=O)NCc2ccco2)c2c(C)c(C)sc2n1	-	-	-	-	-	.	.	.	.
CCOc1cc(C)c(Cl)cc1S(=O)(=O)N(CC)CC	-	-	7.5	-	-	-	-	-	-
O=C(O)C(Cc1ccccc1)n1cccc1 (centres undefined)	-	-	-	-	-	.	.	.	.
Cc1ccc(-c2cc3onc(-c4ccccc4)c3c(=O)n2C)cc1	-	-	21	.	.	-	-	-	-
Cc1nnc(SCCC(=O)Nc2ccccc2Cl)o1	-	-	-	-	-	.	.	.	.
CCOc1ccc(C(=O)/C=C/Nc2ccc(S(=O)(=O)Nc3onc(C)c3C)cc2)cc1	-	-	-	-	-	.	.	.	.
COc1ccc(Br)cc1S(=O)(=O)Nc1cccc(C)n1	-	-	12.4	-	-	-	-	-	-
COc1cccc(N2CCN(C(=O)c3oc4ccccc4c3NC(=O)Cc3ccc(OC)c(OC)c3)CC2)c1	-	-	-	-	-	.	.	.	.
CCc1cc(C(=O)Nc2cc(S(=O)(=O)N(C)C)ccc2C)sc1C	-	-	8.4	-	-	-	-	-	-

From PubChem BioAssay
